Source: PubChem
Sampled rows, rich in hits. Any-hit rate of the full collection: about 3.7%.
Dynein cargo inh = inhibitors of GR-EGFP nuclear translocation, primary screen, dynein cargo transport inhibitor project, imaging, high-content, 3617.4 mouse cells; test concentration mostly 20 µM; stimulated with dexamethasone, 1 µM; hits give low values; z-score, hits read low; hit rate 0.47% among 220,000; AID 1381, 2008;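 active = plate z-score of nuclear minus cytoplasmic receptor signal below a set negative limit, without overly bright fluorescence or cell loss, cut at about -3.5 in these data, passing the limit was not always enough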;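 also: z-score of nuclear minus cytoplasmic ring GR-EGFP intensity difference per well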
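Also added: dexamethasone, 1.0 µM final. Medium: tet-free, stripped-serum medium. Detection: fixed, Hoechst-stained cells imaged at 10x for EGFP. Read-out: nuclear-to-cytoplasmic GR-EGFP distribution per well. Times: induction 48 h, compound 1 h, agonist 30 min.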
Mdm2-MdmX inh = inhibitors of human Mdm2-MdmX association, primary screen, cell-based, luminescence, split luciferase, SaOS-2, uHTS | Protein Mdm4 (Homo sapiens) + E3 ubiquitin-protein ligase Mdm2 (Homo sapiens), … | SaOS-2 split-luciferase Mdm2/MdmX complementation | inhibition, % at 8 µM | hit rate 3% among 330,000 | AID 485346, 2010;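 active = inhibition of at least 50% at 8 µM in the primary screen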
B2AR ag = beta2AR agonists driving receptor internalization, primary screen, cell-based, FAP fluorogen, flow cytometry. Beta-2 adrenergic receptor (Homo sapiens), P07550. Am2.2-beta2AR cells. response, % (concentration not given with the values). hit rate 0.43% among 340,000. AID 504454, 2011;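 active = response above a set limit, near 3 SD of response in nonfluorescent compounds, cut at about 42% in these data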
Target sequence (P07550 whole entry, looked up): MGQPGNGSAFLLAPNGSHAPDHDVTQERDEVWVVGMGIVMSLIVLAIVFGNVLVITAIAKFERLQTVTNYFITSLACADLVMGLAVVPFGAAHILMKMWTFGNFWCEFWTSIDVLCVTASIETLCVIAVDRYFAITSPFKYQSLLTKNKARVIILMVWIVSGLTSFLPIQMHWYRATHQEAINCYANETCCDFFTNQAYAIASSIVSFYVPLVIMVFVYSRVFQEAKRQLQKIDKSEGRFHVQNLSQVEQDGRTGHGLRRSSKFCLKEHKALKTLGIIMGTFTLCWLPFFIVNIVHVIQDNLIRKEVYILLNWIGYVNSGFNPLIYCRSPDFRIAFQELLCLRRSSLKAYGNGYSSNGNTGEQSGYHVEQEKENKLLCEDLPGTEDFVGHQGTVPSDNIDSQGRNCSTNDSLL
XBP1 UPR activ = activators of adaptive XBP1 UPR arm, primary screen, cell-based, CHO-XBP1 luciferase reporter, luminescence, uHTS | activation, % at 20 µM | IRE1-XBP1 UPR activation; percent of tunicamycin response, DMSO as zero | AID 463104, 2010 | hit rate 0.33% among 330,000;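 active = versus positive control, 20 µM dose yields 30% or more activation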;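 also: 100% = tunicamycin at 10 µg/mL and 0% = DMSO only wells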
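Material – CHO cell line with stable XBP1 luciferase reporter · Buffer or medium – F12 plus 10% FBS · Compound – single point, 20 µM final compound, 1% DMSO · Schedule – 16-18 h cell attachment at 37 °C, then 6 h compound exposure · Signal – Steady-Glo luminescence read · Benchmarks – high control tunicamycin 10 µg/mL final, low control DMSO vehicle only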
Mdm2 ligase inh = MDM2-luciferase reporter signal enhancers, primary screen, MDM2 E3 ligase inhibitor project, cell-based, luminescence, 1536-well. hit rate 0.11% among 210,000. cell-based MDM2 ubiquitination luciferase reporter, 2 h; 0 = plate control, 100 = twice control, blank-subtracted. signal enhancement, % at 5 µM. E3 ubiquitin-protein ligase Mdm2 (Homo sapiens), Q00987;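 active = signal enhancement of 30% or more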;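 also: luminescence tracks abundance of the self-degrading MDM2-luciferase fusion protein; higher signal means inhibition of MDM2 E3 ligase activity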
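Assay system: stable mammalian line carrying autodegrading MDM2–luciferase fusion reporter; Input: 2000 cells in each well; Compound dosing: single-point 5 µM; Schedule: 2 h compound exposure at 37 °C; Signal: SteadyLite luciferase luminescence after 15 min room-temperature reagent incubation; Evaluation: % luminescence enhancement versus blank-corrected plate control mean; Benchmarks: plate controls and plate blanks.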
CHOP UPR activ = activators of apoptotic CHOP UPR arm, primary screen, cell-based, CHO-CHOP luciferase reporter, luminescence, uHTS; UPR activation; percent of tunicamycin response over DMSO baseline; activation, % at 10 µM; hit rate 0.34% among 330,000;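 active = at 10 µM dose, activation of 40% or more, normalized to positive control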;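 also: 100% = tunicamycin at 10 µg/mL and 0% = DMSO alone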
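Material: CHO-CHOP cells, stable luciferase reporter of PERK-eIF2a-CHOP signalling; quantity: 500 reporter cells seeded per well; buffer or medium: F12 medium containing 10% fetal bovine serum; compound: one dose, 10 µM in 0.5% DMSO; incubation: 6 h compound treatment, 37 °C; measured by: Steady-Glo luciferase luminescence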
Mdm2 MdmX conf = Mdm2-MdmX complex disruptors, retested hits, confirmation, luminescence, single concentration. shares compounds with Mdm2-MdmX inh. Mdm2-MdmX binding, luminescent assay. inhibition, % at 8 µM. hit rate 55% among 10,000. AID 489028, 2010; in the data active = inhibition above about 40%
FLuc counter = full-length luciferase signal inhibition, confirmation, counter-screen for Mdm2/MdmX interaction inhibitor project, cell-based, single concentration, SaOS-2 | SaOS-2 full-length luciferase counterscreen, luminescence | shares compounds with Mdm2-MdmX inh | hit rate 77% among 6,200 | inhibition, % at 8 µM | AID 504607, 2011;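 active = mean inhibition at 8 µM reaching about 37%, which flags the compound as non-specific, limit read from the data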;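 also: p53-null SaOS-2 cells with luciferase driven by a doxycycline-inducible promoter; compound on cells about two nights before reading with doxycycline added after day one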
An asterisk follows results filed as active; · = no result shown.

SMILES	Dynein cargo inh	Mdm2-MdmX inh	B2AR ag	XBP1 UPR activ	Mdm2 ligase inh	CHOP UPR activ	Mdm2 MdmX conf	others
N/C(=N\OC(=O)c1ccccc1Cl)c1ccccc1	-0.09	-288	2	-4	-58	-4	·
COc1cccc(CC(=O)OCC(=O)Nc2c(C)nn(-c3ccccc3)c2C)c1	·	-3	-3	-3	·	2	·
COc1ccc(-c2ccc(=O)n(CC(=O)Nc3cccc(O)c3)n2)cc1OC	0.2	55*	-2	1	-47	0	55*	FLuc counter=108*
S=C(Nc1ccccc1)N1N=C(c2cccs2)CC1c1cccs1 (stereo unspecified)	0.67	14	-1	-2	-10	3	·
CCCCc1nnc(NC(=O)CSCc2cc(=O)n3cc(C)sc3n2)s1	·	13	-4	-3	·	-1	·
Cc1ncc(CO)c(/C=N/NC(=O)c2ccc(O)cc2)c1O	1.2	-34	-3	-5	-7	1	·
O=C(COc1ccc(Br)cc1)NNC(=O)c1cc(S(=O)(=O)N2CCOCC2)ccc1Cl	·	·	12	·	·	·	·
COc1cc(-c2cc(-c3ccccc3)nc(SCC(=O)Nc3nccs3)c2C#N)cc(OC)c1OC	-0.64	51*	7	9	-12	1	26
Cc1ccc(NC(=S)N=Nc2c(O)n(C)c3ccc(S(=O)(=O)N4CCOCC4)cc23)cc1C	-0.93	52*	4	-2	-7	6	41*	FLuc counter=48*
CCc1cccc(N(C)C(N)=Nc2cccc3ccccc23)c1	-1.2	53*	4	-1	-10	-1	35
CCOC(=O)N/N=C/c1cn(CCCOc2ccccc2)c2ccccc12	0.34	-17	-9	-3	1	0	·
Cc1ccc(C(=O)NNC(=O)c2ccc(S(=O)(=O)N(C)c3ccccc3)cc2)cc1	·	7	1	-1	·	1	·
Cn1nc(C(=O)Nc2cccc(S(=O)(=O)N3CCCC3)c2)c2ccccc2c1=O	·	54*	1	5	·	2	2
CCN(CC)CCn1c(=N)n(CC(O)COc2cccc(C)c2)c2ccccc21 (stereo unspecified)	-0.76	48	31	-2	-6	-1	·
Nc1c(C(=O)Nc2nc3ccccc3s2)sc2nc(-c3cccs3)ccc12	9.4	87*	-25	29	-44	26	-46
O=C(NC(c1ccccc1)c1cc(Cl)c2cccnc2c1O)c1cccnc1 (stereo unspecified)	0.033	83*	·	4	2	13	89*	FLuc counter=10
Cc1cc(NC(=O)CSc2nc3c(sc4ccccc43)c(=O)n2CCc2ccccc2)n[nH]1	0.92	62*	8	-2	-9	5	-6
COCCn1c(C)cc(C2=NNC(=Nc3ccccc3)SC2)c1C	0.79	62*	-4	-2	-4	-1	73*	FLuc counter=81*
CCCN(C(=O)CCSc1ccc(F)cc1)c1c(N)n(Cc2ccccc2)c(=O)[nH]c1=O	·	6	-5	-2	·	0	·
O=C(CCCN1C(=O)/C(=C/c2ccccc2Cl)SC1=S)Nc1cccnc1	·	87*	22	-6	·	-4	73*	FLuc counter=8
Cc1ccc(NC(=O)c2cccc3c2C(=O)N(C2CCCCC2)C3)c(C)c1	·	-9	-5	2	·	-1	·
COCC1CCCN(C(=O)c2cc(COc3ccc4ncccc4c3)on2)C1 (stereo unspecified)	·	14	0	-5	·	2	·
CN(C(=O)CSC1=NC2C(N=N1)c1cc(Br)ccc1N2C)C1CCCCC1 (stereo unspecified)	0.16	25	-15	20	-12	0	·
COc1ccc(NC(=O)c2cc3c(-c4ccc(OC)c(OC)c4)nn(C)c3s2)cc1OC	0.22	97*	38	2	-32	6	67*	FLuc counter=50*
O=c1c2ccccc2ncn1Cc1ccco1	1.1	18	-7	0	-53	2	·
SMILES	Dynein cargo inh	Mdm2-MdmX inh	B2AR ag	XBP1 UPR activ	Mdm2 ligase inh	CHOP UPR activ	Mdm2 MdmX conf	others
COc1ccc(N(C(=O)c2ccccc2C)S(=O)(=O)c2cccs2)cc1	0.35	59*	29	15	-5	6	53*	FLuc counter=105*
COc1cc(SC)ccc1C(=O)Nc1ccccn1	0.14	-174	-11	-4	-37	2	·
Cc1ccc(NC(=O)COC(=O)COc2ccc3ccc(=O)oc3c2)cc1[N+](=O)[O-]	·	8	-3	0	·	-1	·
CN1CCN(c2nc(-c3ccco3)cc(C(F)(F)F)n2)CC1	0.18	-5	3	0	-7	0	·
CCOc1ccc(S(=O)(=O)N2CCOCC2)cc1NC(=O)CSCc1ccc(C)cc1	·	52*	0	1	·	0	56*	FLuc counter=54*
Cc1c(C(=O)N2CCC(C(N)=O)CC2)oc2ccc(Br)cc12	·	11	19	5	·	3	·
COc1ccc(NC(=O)N(C)C[C@H]2Oc3c(NC(=O)Nc4ccc(C(F)(F)F)cc4)cccc3C(=O)N([C@H](C)CO)C[C@@H]2C)cc1	·	60*	18	4	·	6	43*	FLuc counter=69*
COc1ccc(NC(=O)Cc2ccc(Cl)c(Cl)c2)cn1	-0.58	6	1	1	-4	0	·
Cc1ccc(-c2csc(=Nc3cccnc3)n2CCCn2ccnc2)cc1C	0.25	71*	4	1	-22	-2	75*	FLuc counter=24
Cc1cc(C)n(-c2nc3ccccc3c(=O)n2OCC#N)n1	·	66*	-2	6	·	15	49*	FLuc counter=46*
CCCn1nnc(NC(=O)c2ccc(-c3cccc(Cl)c3)o2)n1	0.7	-22	0	2	-16	4	·
CC(Oc1ccccc1Cl)C(=O)N(Cc1cccs1)C1CCS(=O)(=O)C1 (stereo unspecified)	·	-28	5	-2	·	1	·
